Calls of active or inactive are those of the source. No cut-off for these calls is given here.
Legend:
[1] = tested on: SRA1; test: Cytoprotection in human SRA1 cells assessed as protection against H2O2-induced cell death after 2 hrs by MTS assay; type: functional, cell-based
Outline: (§1)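 Cells are seeded at 1 × 10⁴ per well and pre-treated 1 hr in FBS-free medium with 100 μM compound, then given 1 mM H2O2, or 1 mM H2O2 plus 1 mM iron(II) chloride (Fenton), for 2 hr. After a PBS wash, MTS is added in blank medium for 1.5 hr at 37 °C and read at 490 nm. Results are normalized to cells without H2O2 (100%), mean ± SD of three experiments.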

[2] = Binding affinity to Zn(2+) ions assessed as percent parent peaks remaining by electrospray ionization mass spectrometry; design: concentration or dose not given beside the values
Outline: (§2)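 Metal ion stocks (1 mM in double-distilled water) were prepared from ammonium iron(II) sulfate, iron(III) nitrate, copper(I) chloride, copper(II) chloride, zinc chloride, magnesium chloride or calcium chloride. Each was mixed with compound at metal:compound ratios of 10:1, 1:1 and 1:10, keeping the final compound concentration at 50 μM.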

[3] = Binding affinity to Cu(2+) ions assessed as percent parent peaks remaining by electrospray ionization mass spectrometry; design: concentration or dose not given beside the values; outline: as §2
[4] = Binding affinity to Cu(1+) ions assessed as percent parent peaks remaining by electrospray ionization mass spectrometry; design: concentration or dose not given beside the values; outline: as §2
[5] = tested on: SRA1; test: Antioxidant activity in human SRA1 cells assessed as inhibition of H2O2-induced reduction of cellular glutathione level after 2 hrs by DTNB method; type: functional, cell-based
Outline: (§3)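 Cells are pre-incubated 1 hr in FBS-free medium with 100 μM compound, then given 1 mM H2O2, or 1 mM H2O2 plus 1 mM iron(II) chloride (Fenton), for 2 hr. Cells are washed with PBS, scraped and homogenized; supernatant protein is measured by Bradford. Homogenate is deproteinized with 20% TCA, and GSH is read at 412 nm (DTNB). Values are nmol GSH/mg protein, normalized to unexposed cells (100%), in triplicate.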

[6] = Binding affinity to Ca(2+) ions assessed as percent parent peaks remaining by electrospray ionization mass spectrometry; design: concentration or dose not given beside the values; outline: as §2
[7] = Binding affinity to Mg(2+) ions assessed as percent parent peaks remaining by electrospray ionization mass spectrometry; design: concentration or dose not given beside the values; outline: as §2
[8] = Binding affinity to Fe(3+) ions assessed as percent parent peaks remaining by electrospray ionization mass spectrometry; design: concentration or dose not given beside the values; outline: as §2
[9] = Binding affinity to Fe(2+) ions assessed as percent parent peaks remaining by electrospray ionization mass spectrometry; design: concentration or dose not given beside the values; outline: as §2
[10] = tested on: ARPE-19; test: Cytoprotection in human ARPE19 cells assessed as protection against Fenton's reagent-induced cell death after 2 hrs by MTS assay; type: functional, cell-based; outline: as §1
[11] = tested on: HAh; test: Cytoprotection in human HAh cells assessed as protection against Fenton's reagent-induced cell death after 2 hrs by MTS assay; type: functional, cell-based; outline: as §1
[12] = tested on: ARPE-19; test: Antioxidant activity in human […] cells assessed as inhibition of Fenton's reagent-induced reduction of cellular glutathione level after 2 hrs by DTNB method; type: functional, cell-based; outline: as §3
[13] = tested on: SRA1; test: Antioxidant activity in human SRA1 cells assessed as inhibition of Fenton's reagent-induced reduction of cellular glutathione level after 2 hrs by DTNB method; type: functional, cell-based; outline: as §3
[14] = tested on: HAh; test: Antioxidant activity in human HAh cells assessed as inhibition of Fenton's reagent-induced reduction of cellular glutathione level after 2 hrs by DTNB method; type: functional, cell-based; outline: as §3
[15] = tested on: SRA1; test: Cytoprotection in human SRA1 cells assessed as protection against Fenton's reagent-induced cell death after 2 hrs by MTS assay; type: functional, cell-based; outline: as §1

Structure (SMILES)	Activity [1]	Activity [2]	Activity [3]	Activity [4]	Activity [5]	Activity [6]	Activity [7]	Activity [8]	Activity [9]	Activity [10]	Activity [11]	Activity [12]	Activity [13]	Activity [14]	Activity [15]
CN(C)S(=O)(=O)N1CCN(c2ncccn2)CC1	inactive	100%	100%	100%	inactive	100%	100%	100%	100%						
COc1cc(OC)nc(N2C(=O)CN(S(=O)(=O)N(C)C)CC2=O)n1	inactive	13.8%	3.4%	4.1%	inactive	100%	100%	7.6%	7.3%	Active	Active	Active	Active	Active	
COc1nc(N2C(=O)CN(S(=O)(=O)N(C)C)CC2=O)nc(OC)c1O	Active	14.6%	3.6%	4%	Active	100%	100%	8.2%	7.5%	Active	Active	Active	Active	Active	Active
CN(C)S(=O)(=O)N1CCN(c2ncc(O)cn2)CC1	Active	100%	100%	100%	Active	100%	100%	100%	100%	Active	Active	Active		Active	Active
CN(C)S(=O)(=O)N1CC(=O)N(c2ncccn2)C(=O)C1	inactive	15.3%	4.4%	3.6%	inactive	100%	100%	10%	8.1%	Active	Active	Active	Active	Active	
Cc1c(C)c2c(c(C)c1O)CCC(C)(C(=O)O)O2 (stereo unspecified)	Active													Active	
COc1cc(OC)nc(N2CCN(S(=O)(=O)N(C)C)CC2)n1	inactive	100%	100%	100%	inactive	100%	100%	100%	100%						
CN(C)S(=O)(=O)N1CC(=O)N(c2ncc(O)cn2)C(=O)C1	Active	12.7%	3%	4.2%	Active	100%	100%	8.2%	6.9%	Active	Active	Active	Active	Active	Active
COc1nc(N2CCN(S(=O)(=O)N(C)C)CC2)nc(OC)c1O	Active	100%	100%	100%	Active	100%	100%	100%	100%	Active	Active	Active		Active	Active

— ChEMBL document CHEMBL1156826, “Multifunctional antioxidants for the treatment of age-related diseases” (J Med Chem, 2010)
